Data published in ChEMBL document CHEMBL1125060, “Synthesis and biological evaluation of carbocyclic analogues of lyxofuranosides of 2-amino-6-substituted-purines and 2-amino-6-substituted-8-azapurines” (1990).
In brackets after ≈: the same amount, converted by molar mass.

Assays:
Vero [1] = experiment: (§1) In vitro antiviral activity against herpes simplex virus type 1 (E-377 strain) in Vero host cell cultures; format: functional, Chlorocebus sabaeus
How it was run: (§2)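 CPE inhibition assay with HSV-1 strain E-377 replicating in Vero cells. ID50 is the minimum concentration (μg/mL) inhibiting CPE by 50%, from regression with semilog curve fitting. MTC is the minimum concentration (μg/mL) giving any cytotoxicity. TI is MTC divided by ID50.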

MDCK [2] = experiment: In vitro antiviral activity against influenza virus (type A0/PR/8/34) in Madin-Darby canine kidney (MDCK) host cell cultures; format: functional, Canis lupus familiaris
Vero [3] = experiment: Minimum concentration (ug/mL) for in vitro antiviral activity against herpes simplex virus type 1 (E-377 strain) in Vero host cell cultures; format: functional, Chlorocebus sabaeus; how it was run: as §2
P388 [4] = experiment: In vitro inhibition against P-388 mouse leukemia cells using growth inhibition assay at the concentration of 25 ug/mL; format: functional
How it was run: (§3)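 P-388 mouse leukemia cells in culture, by the National Cancer Institute protocol. Tested at 6.25-100 μg/mL and reported as percent growth inhibition. Carbocyclic adenosine is the positive control.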

P388 [5] = experiment: In vitro inhibition against P-388 mouse leukemia cells using growth inhibition assay at the concentration of 100 ug/mL; format: functional; how it was run: as §3
P388 [6] = experiment: In vitro inhibition against P-388 mouse leukemia cells using growth inhibition assay at the concentration of 12.5 ug/mL; format: functional; how it was run: as §3
P388 [7] = experiment: In vitro inhibition against P-388 mouse leukemia cells using growth inhibition assay at the concentration of 50 ug/mL; format: functional; how it was run: as §3
P388 [8] = experiment: In vitro inhibition against P-388 mouse leukemia cells using growth inhibition assay at the concentration of 6.25 ug/mL; format: functional; how it was run: as §3
Vero [9] = experiment: In vitro minimum drug concentration that inhibited herpes simplex virus type 1 (E-377 strain) virus-induced cytopathogenic effects by 50% in vero cells; format: functional; settings: Chlorocebus sabaeus, read-out: ID50 (the source's name); how it was run: as §2
Vero [10] = experiment: In vitro antiviral activity against herpes simplex virus type 1 (E-377 strain) in Vero host cell cultures (MTC/ID50); format: functional, Chlorocebus sabaeus; how it was run: as §2
Vero [11] = experiment: In vitro minimum drug concentration that inhibited herpes simplex virus type 1 (E-377 strain)-induced cytopathogenic effects by 50% in vero cell cultures; format: functional; settings: Chlorocebus sabaeus, read-out: ID50 (the source's name); how it was run: as §2
MRC5 [12] = experiment: Effect of compound treatment on yields of human cytomegalovirus (HCMV) in MRC5 (human diploid embryonic lung cells) monolayer cultures at the concentration of 32 uM; format: functional
How it was run: (§4)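 Virus yield reduction assay with HCMV strain Ad169, passaged, titrated and assayed in MRC5 human diploid embryonic lung cells. Virus yields are read as PFU. Includes a virus control and a DHPG positive control.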

MRC5 [13] = experiment: Cytotoxicity against MRC5 (human diploid embryonic lung cells) cell monolayer cultures by using MTT [3-(4,5-Dimethylthiazol-2-yl)-2,5-diphenyltetrazolium bromide]assay at the concentration of 1000 uM; format: functional
How it was run: (§5)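 MRC5 human diploid embryonic lung cell monolayers. Cytotoxicity is quantified by host-cell mitochondrial reduction of MTT to MTT formazan. It was run alongside the HCMV yield reduction assay.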

MRC5 [14] = experiment: Effect of compound on yields of human cytomegalovirus (HCMV) in MRC5 (human diploid embryonic lung cells)cell monolayer cultures at the concentration of 3.2 uM; format: functional; how it was run: as §4
MRC5 [15] = experiment: Effect of compound treatment on yields of human cytomegalovirus (HCMV) in MRC5 (human diploid embryonic lung cells)cell monolayer cultures at the concentration of 1000 uM; format: functional; how it was run: as §4
MRC5 [16] = experiment: Effect of compound on yields of human cytomegalovirus (HCMV) in MRC5 (human diploid embryonic lung cells)cell monolayer cultures at the concentration of 0 uM; format: functional; how it was run: as §4
MRC5 [17] = experiment: Cytotoxicity against MRC5 (human diploid embryonic lung cells)cell monolayer cultures by using MTT [3-(4,5-Dimethylthiazol-2-yl)-2,5-diphenyltetrazolium bromide]assay at the concentration of 32 uM; format: functional; how it was run: as §5
Vero [18] = experiment: as §1; format: functional; settings: Chlorocebus sabaeus, read-out: ID50 (the source's name); how it was run: as §2
MRC5 [19] = experiment: Cytotoxicity against MRC5 (human diploid embryonic lung cells)cell monolayer cultures at the concentration of 32 uM; format: functional
MRC5 [20] = experiment: Effect of compound on yields of human cytomegalovirus (HCMV) in MRC5 (human diploid embryonic lung cells)cell monolayer cultures at the concentration of 32 uM; format: functional; how it was run: as §4
MRC5 [21] = experiment: Effect of compound on yields of human cytomegalovirus (HCMV) in MRC5 (human diploid embryonic lung cells)cell monolayer cultures at the concentration of 320 uM; format: functional; how it was run: as §4
MRC5 [22] = experiment: Effect of compound on yields of human cytomegalovirus (HCMV) in MRC5 (human diploid embryonic lung cells)cell monolayer cultures at the concentration of 10 uM; format: functional; how it was run: as §4
MRC5 [23] = experiment: Cytotoxicity against MRC5 (human diploid embryonic lung cells) cell monolayer cultures at the concentration of 320 uM; Slightly toxic; format: functional, cell-based
MRC5 [24] = experiment: Cytotoxicity against MRC5 (human diploid embryonic lung cells)cell monolayer cultures by using MTT [3-(4,5-Dimethylthiazol-2-yl)-2,5-diphenyltetrazolium bromide]assay at the concentration of 100 uM; format: functional; how it was run: as §5
MRC5 [25] = experiment: Cytotoxicity against MRC5 (human diploid embryonic lung cells) cell monolayer cultures by using MTT [3-(4,5-Dimethylthiazol-2-yl)-2,5-diphenyltetrazolium bromide]assay at the concentration of 320 uM; format: functional; how it was run: as §5
MRC5 [26] = experiment: Effect of compound on yields of human cytomegalovirus (HCMV) in MRC5 (human diploid embryonic lung cells)cell monolayer cultures at the concentration of 100 uM; format: functional; how it was run: as §4
MRC5 [27] = experiment: Cytotoxicity against MRC5 (human diploid embryonic lung cells)cell monolayer cultures at the concentration of 1000 uM; Slightly toxic; format: functional, cell-based
MRC5 [28] = experiment: Cytotoxicity against MRC5 (human diploid embryonic lung cells)cell monolayer cultures at the concentration of 100 uM; format: functional
Vero [29] = experiment: as §1; format: functional, Chlorocebus sabaeus; remark: listed apart in the source
How it was run: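 CPE-inhibition assay: HSV-1 strain E-377 replicating in African green monkey kidney (Vero) cells. ID50 is the minimum drug concentration (μg/mL) giving 50% CPE inhibition, taken from semilog regression curve fitting. Cytotoxicity was scored as the minimum concentration (μg/mL) showing any toxicity (MTC). TI = MTC/ID50.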

MDCK [30] = experiment: In vitro minimum drug concentration that inhibited the influenza virus-induced cytopathogenic effects by 50% in Madin-Darby canine kidney (MDCK) host cell cultures; format: functional; settings: Canis lupus familiaris, read-out: ID50 (the source's name)
How it was run: (§6)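 MDCK host cell cultures infected with influenza A0/PR/8/34, scored for inhibition of virus-induced cytopathogenic effect (CPE). ID50 is the minimum drug concentration (μg/mL) that cut CPE by 50%, from semilog regression curve fitting. MTC is the minimum concentration (μg/mL) at which any cytotoxicity was seen. Therapeutic index is MTC divided by ID50.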

MDCK [31] = experiment: Minimum concentration (ug/mL) for in vitro antiviral activity against influenza virus (type A0/PR/8/34) in Madin-Darby canine kidney (MDCK) host cell cultures; format: functional, Canis lupus familiaris; how it was run: as §6
MDCK [32] = experiment: In vitro antiviral activity against influenza virus (type A0/PR/8/34) in Madin-Darby canine kidney (MDCK) host cell cultures (MTC/ID50); format: functional, Canis lupus familiaris; how it was run: as §6

Nc1nc(N)c2nnn(C3CC(CO)C(O)C3O)c2n1 (centres undefined)
Virus rating (Vero [1]): 0 | Virus rating (MDCK [2]): 0 | MTC (Vero [3]): >294.8 µg/mL | inhibition at 25 µg/mL (P388 [4]): 12.2% | inhibition at 100 µg/mL (P388 [5]): 58.4% | inhibition at 12.5 µg/mL (P388 [6]): 0% | inhibition at 50 µg/mL (P388 [7]): 31.5% | inhibition at 6.25 µg/mL (P388 [8]): 0%

Nc1nc2c(ncn2COCCO)c(=O)[nH]1 [ACYCLOVIR]
Virus rating (Vero [1]): 6.2 | IC50 (Vero [9]): 0.9 µg/mL (≈ 4 µM) | Therapeutic index (Vero [10]): >240.3 | MTC (Vero [3]): >255.2 µg/mL

Nc1nc(N)c2ncn(C3CC(CO)C(O)C3O)c2n1 (centres undefined)
Virus rating (Vero [1]): 0.6 VR | Virus rating (MDCK [2]): 0 | IC50 (Vero [11]): 195 µg/mL (≈ 696 µM) | Therapeutic index (Vero [10]): 1.4 | MTC (Vero [3]): 280.3 µg/mL | inhibition at 25 µg/mL (P388 [4]): 0% | inhibition at 100 µg/mL (P388 [5]): 42.3% | inhibition at 12.5 µg/mL (P388 [6]): 0% | inhibition at 50 µg/mL (P388 [7]): 11.3% | inhibition at 6.25 µg/mL (P388 [8]): 0%

Nc1nc2c(ncn2COC(CO)CO)c(=O)[nH]1 [GANCICLOVIR]
HCMV yield (MRC5 [12]): 2.4 log10 pfu/mL | HCMV yield reduction (MRC5 [12]): 3 log10 pfu/mL

Nc1nc(O)c2ncn(C3CC(CO)C(O)C3O)c2n1 (centres undefined)
Control (MRC5 [13]): 88% | Virus rating (Vero [1]): 2.1 | HCMV yield (MRC5 [14]): 4.9 log10 pfu/mL | HCMV yield reduction (MRC5 [14]): 0.5 log10 pfu/mL | HCMV yield (MRC5 [15]): < 0.6 log10 pfu/mL | HCMV yield reduction (MRC5 [15]): > 4.8 log10 pfu/mL | HCMV yield (MRC5 [16]): 5.4 log10 pfu/mL | Control (MRC5 [17]): 103% | IC50 (Vero [18]): 83.4 µg/mL (≈ 297 µM) | Gross morphology (MRC5 [19]): 0 | Virus rating (MDCK [2]): 0 | HCMV yield (MRC5 [20]): 4.2 log10 pfu/mL | HCMV yield reduction (MRC5 [20]): 1.2 log10 pfu/mL | HCMV yield (MRC5 [21]): 2.5 log10 pfu/mL | HCMV yield reduction (MRC5 [21]): 2.9 log10 pfu/mL | HCMV yield (MRC5 [22]): 4.8 log10 pfu/mL | HCMV yield reduction (MRC5 [22]): 0.6 log10 pfu/mL | Gross morphology (MRC5 [23]): Toxic | MTC (Vero [3]): >299.3 µg/mL | Control (MRC5 [24]): 97% | Control (MRC5 [25]): 93% | inhibition at 25 µg/mL (P388 [4]): 42.1% | HCMV yield (MRC5 [26]): 3.7 log10 pfu/mL | HCMV yield reduction (MRC5 [26]): 1.7 log10 pfu/mL | inhibition at 100 µg/mL (P388 [5]): 71.6% | inhibition at 12.5 µg/mL (P388 [6]): 9.1% | Gross morphology (MRC5 [27]): Toxic | Gross morphology (MRC5 [28]): 0 | TI (Vero [29]): >3.6 | inhibition at 50 µg/mL (P388 [7]): 58.4% | inhibition at 6.25 µg/mL (P388 [8]): 0%

NC(=O)c1ncn([C@@H]2O[C@H](CO)[C@@H](O)[C@H]2O)n1 [RIBAVIRIN]
IC50 (MDCK [30]): 3.1 µg/mL (≈ 12.7 µM) | Virus rating (MDCK [2]): 3.4 | MTC (MDCK [31]): 32 µg/mL | Therapeutic index (MDCK [32]): 10.3

Nc1nc(Cl)c2nnn(C3CC(CO)C(O)C3O)c2n1 (centres undefined)
Virus rating (Vero [1]): 0 | Virus rating (MDCK [2]): 0.3 | MTC (MDCK [31]): >256.3 µg/mL | MTC (Vero [3]): 300.7 µg/mL | inhibition at 25 µg/mL (P388 [4]): 14.2% | inhibition at 100 µg/mL (P388 [5]): 99.1% | inhibition at 12.5 µg/mL (P388 [6]): 0% | inhibition at 50 µg/mL (P388 [7]): 40.1% | inhibition at 6.25 µg/mL (P388 [8]): 0%

Nc1ncnc2c1ncn2[C@@H]1O[C@H](CO)[C@@H](O)[C@@H]1O [VIDARABINE]
Virus rating (Vero [1]): 2.4 | IC50 (Vero [18]): 4.8 µg/mL (≈ 18 µM) | Therapeutic index (Vero [10]): 5.6 | MTC (Vero [3]): 26.8 µg/mL

Nc1nc(O)c2nnn(C3CC(CO)C(O)C3O)c2n1 (centres undefined)
Virus rating (Vero [1]): 0 | Virus rating (MDCK [2]): 0.2 | MTC (MDCK [31]): 95 µg/mL | MTC (Vero [3]): 300.3 µg/mL | inhibition at 25 µg/mL (P388 [4]): 5% | inhibition at 100 µg/mL (P388 [5]): 63.9% | inhibition at 12.5 µg/mL (P388 [6]): 0% | inhibition at 50 µg/mL (P388 [7]): 27.4% | inhibition at 6.25 µg/mL (P388 [8]): 0%

Nc1nc(Cl)c2ncn(C3CC(CO)C(O)C3O)c2n1 (centres undefined)
Virus rating (Vero [1]): 0 | Virus rating (MDCK [2]): 0 | MTC (Vero [3]): 299.7 µg/mL | inhibition at 25 µg/mL (P388 [4]): 0% | inhibition at 100 µg/mL (P388 [5]): 2.8% | inhibition at 12.5 µg/mL (P388 [6]): 0% | inhibition at 50 µg/mL (P388 [7]): 0% | inhibition at 6.25 µg/mL (P388 [8]): 0%

Nc1ncnc2c1ncn2[C@@H]1C[C@H](CO)[C@@H](O)[C@H]1O [ARISTEROMYCIN]
inhibition at 25 µg/mL (P388 [4]): 100% | inhibition at 100 µg/mL (P388 [5]): 100% | inhibition at 12.5 µg/mL (P388 [6]): 100% | inhibition at 50 µg/mL (P388 [7]): 100% | inhibition at 6.25 µg/mL (P388 [8]): 100%
